Values after ≈ are worked out from the molar mass of the structure shown. Peptide text beside a SMILES is read from it.
Columns and labels:
Format in all cases: functional
[1] = system: Escherichia coli; experiment: Compound tested for in vitro susceptibility against ATCC strain 25922 of Escherichia coli; conditions: ATCC25922
Summary of the method: (§1)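 Microbroth dilution in Tryptic Soy Broth; inoculum 5×10^5 CFU/mL; plates incubated at 37 °C for 18-20 h; value reported as minimal inhibitory concentration (µg/mL).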

[2] = system: Pseudomonas aeruginosa; experiment: Compound tested for in vitro susceptibility against ATCC strain 27853 of Pseudomonas aeruginosa; conditions: ATCC 27853; summary of the method: as §1
[3] = system: Staphylococcus aureus; experiment: Compound tested for in vitro susceptibility against ATCC strain 29213 of Staphylococcus aureus; summary of the method: as §1

For `NCCCC[C@H](NC(=O)[C@H](CCCCN)NC(=O)[C@H](Cc1c[nH]c2ccccc12)NC(=O)[C@H](Cc1c[nH]c2ccccc12)NC(=O)[C@H](CCCCN)NC(=O)[C@H](Cc1c[nH]c2ccccc12)NC(=O)[C@H](Cc1c[nH]c2ccccc12)NC(=O)[C@H](CCCCN)NC(=O)[C@@H](N)CCCCN)C(=O)N[C@@H](Cc1c[nH]c2ccccc12)C(=O)O` (H-KKWWKWWKKW-OH), which MIC [1] is on record?
Its MIC is 50 mg/L (≈ 31.4 µM).

And the MIC [2]?
Its MIC is 50 mg/L (≈ 31.4 µM).

And the MIC [3]?
The MIC was 12.5 mg/L (≈ 7.86 µM).

With `CC(C)C[C@H](NC(=O)[C@H](C)NC(=O)[C@H](CCCCN)NC(=O)[C@H](C)NC(=O)[C@H](CC(C)C)NC(=O)[C@H](CCCCN)NC(=O)[C@H](C)NC(=O)[C@H](CC(C)C)NC(=O)[C@H](CCCCN)NC(=O)[C@H](CCCCN)NC(=O)[C@H](C)NC(=O)[C@H](CC(C)C)NC(=O)[C@H](CCCCN)NC(=O)[C@H](CCCCN)NC(=O)[C@H](C)NC(=O)[C@H](CC(C)C)NC(=O)[C@@H](N)CCCCN)C(=O)O` (H-KLAKKLAKKLAKLAKAL-OH) as the compound, how does the MIC [1] read?
Its MIC is 25 mg/L (≈ 13.6 µM).

What about the MIC [2] of the same compound?
Its MIC is 50 mg/L (≈ 27.2 µM).

What about the MIC [3] of the same compound?
The MIC was 200 mg/L (≈ 109 µM).

— ChEMBL document CHEMBL1126653, “Structure-function studies of amphiphilic antibacterial peptides” (1993)
